Results on five molecules are retold here after ChEMBL document CHEMBL3045648, “Proapoptotic effects of novel pentabromobenzylisothioureas in human leukemia cell lines” (2012).

Assay [1] deals with K562. In words: Induction of cell cycle arrest in Homo sapiens (human) K562 cells assessed as decrease in G2/M phase cells after 48 hr by PI-staining based flow cytometric analysis. In kind it is functional. An outline of the steps: (§1)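 Cells treated 48 h with DMSO solvent controls, washed in cold PBS and fixed in 70% ethanol at −20°C for at least 24 h. Stained 30 min in the dark at room temperature with 50 μg/ml PI and 100 μg/ml RNase in PBS/0.1% Triton X-100. DNA content measured by flow cytometry and phase percentages modelled; mean ± SD, n ≥ 4.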
On the technique in general: Flow cytometry measures light scatter and fluorescence of single cells or particles in a stream.

In assay [2] the test system is HL-60. In words: Induction of cell cycle arrest in Homo sapiens (human) HL60 cells assessed as accumulation of G1 phase cells after 48 hr by PI-staining based flow cytometric analysis. The assay is classed as functional. An outline of the steps: as §1
The subject of assay [3] is K562. In words: Induction of apoptosis in Homo sapiens (human) K562 cells assessed as mitochondrial membrane depolarization at 10 uM after 48 hr by JC-1 staining based flow cytometric analysis (reference value: 6.1 +/- 0.9%). In kind it is functional.
Assay [4] has as its system K562. Description: Induction of cell cycle arrest in Homo sapiens (human) K562 cells assessed as cells accumulation of G1/S phase cells after 48 hr by PI-staining based flow cytometric analysis. The assay is classed as functional. An outline of the steps: as §1
Assay [5] has as its system HL-60. In words: Induction of cell cycle arrest in Homo sapiens (human) HL60 cells assessed as decrease in G2/M phase cells after 48 hr by PI-staining based flow cytometric analysis. The assay is classed as functional. An outline of the steps: as §1
In assay [6] the test system is K562. Description: Induction of apoptosis in Homo sapiens (human) K562 cells from 24 to 48 hr by annexinV/PI-staining based flow cytometric analysis. The assay is classed as functional, cell-based. The method in brief:
(§2)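 Cells seeded at 2.5 × 10^5 cells/ml in RPMI-1640/10% FBS, treated 24 or 48 h, DMSO solvent controls. Rinsed twice in cold PBS and resuspended at 2 × 10^6 cells/ml in binding buffer. Labelled with annexin V-FITC and PI for 15 min at room temperature in the dark. Flow cytometry within 1 h; mean ± SD, n ≥ 4.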

For assay [7], the system named is HL-60. Description: Induction of apoptosis in Homo sapiens (human) HL60 cells at 5 to 8 uM by annexinV/PI-staining based flow cytometric analysis. The assay is classed as functional, cell-based. As to conditions: TDE = time-dependent effect. The method in brief: as §2
Assay [8] has as its system K562. Description: Induction of apoptosis in Homo sapiens (human) K562 cells at 10 to 20 uM by annexinV/PI-staining based flow cytometric analysis. The assay is classed as functional, cell-based. Conditions: TDE = time-dependent effect. The method in brief:
as §2

Assay [9] relates to HL-60. Description: Induction of apoptosis in Homo sapiens (human) HL60 cells assessed as mitochondrial membrane depolarization at 5 uM after 48 hr by JC-1 staining based flow cytometric analysis (reference value: 7.7 +/- 2.4%). In kind it is functional.
The test system of assay [10] is HL-60. Description: Induction of cell cycle arrest in Homo sapiens (human) HL60 cells assessed as cells accumulation of G1/S phase cells after 48 hr by PI-staining based flow cytometric analysis. The assay is classed as functional. An outline of the steps:
as §1

Assay [11] has as its system HL-60. In words: Induction of apoptosis in Homo sapiens (human) HL60 cells from 24 to 48 hr by annexinV/PI-staining based flow cytometric analysis. The assay is classed as functional, cell-based. The method in brief:
as §2

Assay [12] deals with K562. In words: Induction of cell cycle arrest in Homo sapiens (human) K562 cells assessed as accumulation of G1 phase cells after 48 hr by PI-staining based flow cytometric analysis. The assay is classed as functional. An outline of the steps: as §1
The subject of assay [13] is K562. Description: Induction of cell cycle arrest in Homo sapiens (human) K562 cells assessed as G1 phase cells at 10 uM after 48 hr by PI-staining based flow cytometric analysis (reference value: 37.6 +/- 3.2 %). In kind it is functional. An outline of the steps: as §1
Assay [14] relates to K562. In words: Induction of cell cycle arrest in Homo sapiens (human) K562 cells assessed as S phase cells at 20 uM after 48 hr by PI-staining based flow cytometric analysis (reference value: 43.3 +/- 3.4%). The assay is classed as functional. An outline of the steps: as §1
Assay [15] deals with K562. In words: Induction of cell cycle arrest in Homo sapiens (human) K562 cells assessed as S phase cells at 10 uM after 48 hr by PI-staining based flow cytometric analysis (reference value: 43.3 +/- 3.4%). The assay is classed as functional. An outline of the steps:
as §1

Assay [16] concerns HL-60. Description: Induction of apoptosis in Homo sapiens (human) HL60 cells assessed as PARP cleavage at 8 uM after 48 hr by FITC conjugated antiPARP-staining based flow cytometric analysis. In kind it is functional, cell-based. The method in brief: (§3)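 Cells in RPMI-1640 with 10% heat-inactivated FBS, seeded at 2.5 × 10^5 cells/ml and treated from DMSO solution. Controls got the same solvent volume. Harvested 48 h post-treatment and washed twice in PBS. Stained with FITC anti-PARP antibody specific for the 85 kDa cleaved fragment. Flow cytometry reported fluorescence intensity, with negative (M1) and positive (M2) gates.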

For assay [17], the system named is K562. Description: Induction of cell cycle arrest in Homo sapiens (human) K562 cells assessed as G2/M phase cells at 10 uM after 48 hr by PI-staining based flow cytometric analysis (reference value: 19.1 +/- 3.9%). The assay is classed as functional. An outline of the steps:
as §1

In assay [18] the test system is K562. In words: Induction of cell cycle arrest in Homo sapiens (human) K562 cells assessed as G2/M phase cells at 20 uM after 48 hr by PI-staining based flow cytometric analysis (reference value: 19.1 +/- 3.9%). In kind it is functional. The method in brief: as §1
Assay [19] deals with HL-60. Description: Induction of apoptosis in Homo sapiens (human) HL60 cells assessed as apoptotic nuclei at 8 uM after 48 hr by DAPI/sulforhodamine 101-stainihng based fluorescence micrscopic analysis. In kind it is functional, cell-based. An outline of the steps: (§4)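 Exponentially growing cells seeded at 2.5 × 10^5 cells/ml, exposed 48 h, DMSO solvent controls. Washed in cold PBS and fixed in 70% ethanol at −20°C for at least 24 h. Stained with 1.0 μg/ml DAPI plus 20 μg/ml sulforhodamine 101. Nuclear morphology scored by fluorescence microscopy.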

For assay [20], the system named is HL-60. In words: Induction of apoptosis in Homo sapiens (human) HL60 cells assessed as concentrated chromatin at 8 uM after 48 hr by DAPI/sulforhodamine 101-stainihng based fluorescence micrscopic analysis. The assay is classed as functional, cell-based. An outline of the steps: as §4
The test system of assay [21] is K562. Description: Induction of cell cycle arrest in Homo sapiens (human) K562 cells assessed as G1 phase cells at 20 uM after 48 hr by PI-staining based flow cytometric analysis (reference value: 37.6 +/- 3.2 %). In kind it is functional. An outline of the steps: as §1
Assay [22] deals with K562. Description: Induction of apoptosis in Homo sapiens (human) K562 cells assessed as PARP cleavage at 10 uM after 48 hr by FITC conjugated antiPARP-staining based flow cytometric analysis. In kind it is functional, cell-based. The method in brief: as §3

Active and inactive are the calls of the source. The calls are words filed in the database; no cut-off is given here.

On to `Br.C=CCNC(=N)SCc1c(Br)c(Br)c(Br)c(Br)c1Br`, for which the Activity result in the assay on K562 [1] is “Dose-dependent effect”; with HL-60 [2], “Dose-dependent effect”; with K562 [3], 60%; in the assay on K562 [4], “Dose-dependent effect”; with HL-60 [5], “Dose-dependent effect”; in the assay on K562 [6] it was “Dose-dependent effect”. For the same molecule, the Activity entry in the assay on HL-60 [7] is “tde”; in the assay with K562 [8], “tde”; with HL-60 [9], 12.8%; in the assay on HL-60 [10] it was “Dose-dependent effect”; in the assay on HL-60 [11], “Dose-dependent effect”; with K562 [12] it was “Dose-dependent effect”.
In the case of `Br.CCNC(=N)SCc1c(Br)c(Br)c(Br)c(Br)c1Br`, the Activity entry in the assay on K562 [1] was “Dose-dependent effect”; with HL-60 [2], “Dose-dependent effect”; in the assay on K562 [3], 62.2%; in the assay on K562 [4], “Dose-dependent effect”; in the assay with HL-60 [5], “Dose-dependent effect”; in the assay with K562 [6], “Dose-dependent effect”. The Activity entry is “tde” in the assay on HL-60 [7]; “tde” with K562 [8]; 30.1% with HL-60 [9]; “Dose-dependent effect” in the assay with HL-60 [10]; “Dose-dependent effect” in the assay on HL-60 [11]; “Dose-dependent effect” with K562 [12].
For the molecule `Br.C/N=C(/NC)SCc1c(Br)c(Br)c(Br)c(Br)c1Br`, the Activity was 55.5% with K562 [13]; “Dose-dependent effect” in the assay with K562 [1]; “Dose-dependent effect” in the assay on HL-60 [2]; 42.5% in the assay with K562 [14]; 77.7% in the assay on K562 [3]; 35.5% in the assay with K562 [15]. The Activity entry is “Dose-dependent effect” in the assay on K562 [4]; “Dose-dependent effect” with HL-60 [5]; “Dose-dependent effect” in the assay with K562 [6]; 9% with K562 [17]; “tde” in the assay with HL-60 [7]; “tde” in the assay on K562 [8]. In addition, the Activity with HL-60 [9] is 93.1%; in the assay on K562 [18], 2.5%; in the assay with HL-60 [10], “Dose-dependent effect”; with HL-60 [11], “Dose-dependent effect”; in the assay with K562 [12], “Dose-dependent effect”; in the assay with K562 [21], 55%. Moreover, the result in the assay on HL-60 [16], in the assay with HL-60 [19] and with HL-60 [20] was Active.
For the molecule `Br.CNC(=N)SCc1c(Br)c(Br)c(Br)c(Br)c1Br`, the Activity result was “Dose-dependent effect” with K562 [1]; “Dose-dependent effect” in the assay with HL-60 [2]; 81.8% in the assay on K562 [3]; “Dose-dependent effect” in the assay with K562 [4]; “Dose-dependent effect” in the assay on HL-60 [5]; “Dose-dependent effect” with K562 [6]. For the same molecule, the Activity result in the assay on HL-60 [7] is “tde”; in the assay with K562 [8], “tde”; in the assay with HL-60 [9] it was 24.4%; in the assay on HL-60 [10], “Dose-dependent effect”; with HL-60 [11], “Dose-dependent effect”; in the assay on K562 [12] it was “Dose-dependent effect”. Besides, in the assay on K562 [22], the result was Active.
On to `Br.N=C(N)SCc1c(Br)c(Br)c(Br)c(Br)c1Br`, for which the Activity result in the assay on K562 [1] is “Dose-dependent effect”; in the assay with HL-60 [2], “Dose-dependent effect”; in the assay on K562 [3], 63.8%; in the assay with K562 [4], “Dose-dependent effect”; in the assay with HL-60 [5] it was “Dose-dependent effect”; in the assay with K562 [6] it was “Dose-dependent effect”. The Activity entry in the assay on HL-60 [7] is “tde”; in the assay on K562 [8] it was “tde”; in the assay with HL-60 [9] it was 21.9%; in the assay on HL-60 [10], “Dose-dependent effect”; with HL-60 [11], “Dose-dependent effect”; in the assay with K562 [12], “Dose-dependent effect”.
